Data taken from ChEMBL document CHEMBL4725282, “Discovery of a Conformationally Constrained Oxazolidinone with Improved Safety and Efficacy Profiles for the Treatment of Multidrug-Resistant Tuberculosis” (J Med Chem, 2020).

What was measured:
[1] = Toxicity in female Sprague-Dawley rat assessed as mortality at 50 to 450 mg/kg/day, po administered for 4 weeks; format: organism-based; conditions: in vivo, 672 h, dose 50-450 mg/kg/day
Procedure, shortened: (§1)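 SD rats, 6-7 weeks old (96 in total), split into vehicle, 50, 150 and 450 mg/kg/day groups of 12 females and 12 males each, given oral doses once daily for 4 weeks, then 2 weeks of recovery. Mortality, body weight, food intake, eyes, urine and neuropsychic signs were observed. Organ and bone marrow histopathology was done on 8 rats per sex per group after the last dose and on the remaining 4 per sex after 14 days of recovery.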

[2] = Oral bioavailability in Balb/c mouse at 25 mg/kg by LC-MS/MS analysis; format: ADME, organism-based; conditions: in vivo
Procedure, shortened: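 Female BALB/c mice, 20-25 g, five per route. Dosed 25 mg/kg p.o. in 0.5% carboxymethyl cellulose or 2.5 mg/kg i.v. in 10% DMSO/saline. Blood sampled 5 min-72 h (p.o.) or 2 min-48 h (i.v.), quantified by LC/MS/MS with ESI+. Parameters by non-compartmental analysis; F = (AUCpo×dose_iv)/(AUCiv×dose_po)×100%.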

[3] = Toxicity in male Sprague-Dawley rat assessed as change in white blood cell count at 50 mg/kg/day, po administered for 4 weeks followed by 2 week recovery period (Rvb =6.12 +/- 1.10 10^9/L); format: organism-based; conditions: in vivo, 672 h
Procedure, shortened: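 SD rats aged 6-7 weeks, 24 per group (12 female, 12 male): vehicle, 50, 150 or 450 mg/kg/day given orally once daily for 4 weeks, then 2-week recovery. 8 per sex per group dissected after the last dose and 4 per sex after 14-day recovery. Hematology included WBC count, reported as mean ± SD (n = 12), compared with vehicle.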

[4] = target: Cytochrome P450 2D6 (Homo sapiens, UniProt P10635); test: Inhibition of CYP2D6 in human liver microsomes after 20 mins by LC-MS/MS analysis; format: ADME
Sequence of Cytochrome P450 2D6 (P10635 whole entry, canonical isoform): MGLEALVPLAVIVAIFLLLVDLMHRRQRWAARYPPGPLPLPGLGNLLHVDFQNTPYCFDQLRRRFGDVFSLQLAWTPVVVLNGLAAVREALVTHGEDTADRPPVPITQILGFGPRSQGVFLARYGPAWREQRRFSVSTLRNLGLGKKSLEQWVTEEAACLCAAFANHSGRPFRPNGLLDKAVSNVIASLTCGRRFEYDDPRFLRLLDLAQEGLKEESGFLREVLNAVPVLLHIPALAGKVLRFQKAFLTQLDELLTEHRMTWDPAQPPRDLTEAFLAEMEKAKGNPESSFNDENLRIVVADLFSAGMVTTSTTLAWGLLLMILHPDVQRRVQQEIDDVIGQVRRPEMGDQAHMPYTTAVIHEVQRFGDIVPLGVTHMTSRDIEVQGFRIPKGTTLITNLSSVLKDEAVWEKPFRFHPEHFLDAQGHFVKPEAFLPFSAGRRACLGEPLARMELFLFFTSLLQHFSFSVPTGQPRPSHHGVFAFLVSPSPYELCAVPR
Procedure, shortened: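 Human liver microsomes (0.2 mg/mL) in phosphate buffer, 20 min incubation with compound at 0.1-50 μM alongside isoform-specific substrates and a positive control. Substrate remaining monitored by LC-MS/MS at each concentration; IC50 derived.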

[5] = Toxicity in male Sprague-Dawley rat assessed as body weight loss at 50 to 450 mg/kg/day, po administered for 4 weeks measured at 1 week interval; format: organism-based; conditions: in vivo, 672 h, dose 50-450 mg/kg/day; procedure, shortened: as §1
[6] = Toxicity in male Sprague-Dawley rat assessed as effect on food consumption at 50 to 450 mg/kg/day, po administered for 4 weeks followed by 2 week recovery period measured at 1 week interval; format: organism-based; conditions: in vivo, 672 h, dose 50-450 mg/kg/day
[7] = Genotoxicity in CHO-WBL cells assessed as chromosome aberration at 90 to 397.1 ug/ml incubated for 3 hrs followed by compound washout and measured after 17 hrs in presence of S9 fraction by Giemsa staining based; format: toxicity, subcellular, Cricetulus griseus; conditions: chinese hamster, s9, 3 h, dose 90-397.1 µg/ml
Procedure, shortened: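 CHO-WBL cells in McCoy's 5A with 10% FBS, seeded 20-24 h before treatment. Compound in DMSO, with or without serum-free S-9 mix. Treatment either 3 h, then HBSS wash and 17 h further culture, or 20 h; harvest at 20 h from treatment start. Colcemid 0.1 μg/mL for the final 2 h, hypotonic KCl, methanol:acetic acid fixation, Giemsa stain. 300 metaphases per concentration (150 per duplicate flask) scored.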

**Q.** With `CC(=O)NC[C@@H]1OC(=O)N2c3cc(F)c(N4CCSCC4)cc3OC[C@@H]12` as the compound, how does the Activity [1] read?
**A.** Non-Toxic

**Q.** What about the bioavailability [2] of the same compound?
**A.** 55.9%

**Q.** And the Activity [3]?
**A.** 6.22 10^9/L

**Q.** And the IC50 [4]?
**A.** > 50 µM

**Q.** And the Activity [5]?
**A.** Non-Toxic

**Q.** What about the Activity [6] of the same compound?
**A.** Non-Toxic

**Q.** For `CC(=O)NC[C@@H]1OC(=O)N2c3cc(F)c(N4CC[S+]([O-])CC4)cc3OC[C@@H]12`, which Activity [7] is on record?
**A.** Non-Toxic
